Results: ChEMBL document CHEMBL1150627, “Diterpenes from the roots of Euphorbia kansui and their in vitro effects on the cell division of Xenopus” (2002)
Active and inactive are the calls of the source. No cut-off for these calls is given here.

Organism: Xenopus laevis
Assay: Induction of cleavage arrest in embryonic cells of Xenopus laevis stage 8 blastulae after 20 hrs by animal cap assay
Format: functional, cell-based
Procedure, shortened: (§1)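 Single inner-surface cells taken from animal caps of X. laevis stage 8 blastulae, freed in Ca/Mg-free medium (50 mM phosphate, 35 mM NaCl, 1 mM KCl, pH 7.0). Two or three cells per well in NAM/2 with 2 mg/mL γ-globulin, non-nutritive. Test concentrations 0.1, 0.5, 2, 10, 50 and 200 µg/mL. Cultured 20 h at 25 °C. Read-out: percentage of cells with cleavage arrest.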

Row | Structure (SMILES) | Activity
1 | C=C1[C@H](OC(=O)c2ccccc2)[C@H]2[C@@H](OC(C)=O)[C@](C)(O)[C@H](OC(C)=O)[C@]2(O)C(=O)[C@@H](C)[C@H]2O[C@@H]2C(C)(C)C(=O)[C@H](O)[C@H]1OC(=O)c1ccccc1 | inactive
2 | C=C1[C@H](OC(C)=O)[C@@H](OC(=O)c2ccccc2)[C@@H](OC(C)=O)C(C)(C)[C@H]2O[C@](O)([C@H](C)C2=O)[C@@]2(OC(C)=O)C[C@H](C)[C@H](OC(C)=O)[C@@H]2[C@H]1OC(C)=O | inactive

Tested on: not listed separately
Assay: Induction of cleavage arrest in embryonic cells of Xenopus laevis stage 8 blastulae at 0.5 ug/mL after 20 hrs by animal cap assay
Format: functional
Procedure, shortened: as §1

Row | Structure (SMILES) | Activity
3 | CCCCC/C=C\C=C\C(=O)O[C@H]1C(C)=C[C@]23C(=O)[C@@H](C=C(COC(C)=O)[C@@H](O)[C@]12O)[C@H]1[C@@H](C[C@H]3C)C1(C)C | >75%
4 | CCCCC/C=C/C=C/C(=O)OCC1=C[C@@H]2C(=O)[C@]3(C=C(C)[C@H](O)[C@@]3(O)[C@@H]1O)[C@H](C)C[C@@H]1[C@H]2C1(C)C | >75%
5 | CCCCC/C=C\C=C\C(=O)O[C@H]1C(C)=C[C@]23C(=O)[C@@H](C=C(CO)[C@@H](OC(C)=O)[C@]12O)[C@H]1[C@@H](C[C@H]3C)C1(C)C | >75%
6 | CCCCC/C=C/C=C/C(=O)O[C@H]1C(C)=C[C@]23C(=O)[C@@H](C=C(CO)[C@@H](O)[C@]12O)[C@H]1[C@@H](C[C@H]3C)C1(C)C | >75%
7 | CCCCC/C=C/C=C/C(=O)O[C@@H]1C(CO)=C[C@@H]2C(=O)[C@]3(C=C(C)[C@H](O)[C@@]13O)[C@H](C)C[C@@H]1[C@H]2C1(C)C | >75%
8 | CCCCCCCCCC(=O)OCC1=C[C@@H]2C(=O)[C@]3(C=C(C)[C@H](O)[C@@]3(O)[C@@H]1O)[C@H](C)C[C@@H]1[C@H]2C1(C)C | >75%
9 | CCCCC/C=C\C=C\C(=O)OCC1=C[C@@H]2C(=O)[C@]3(C=C(C)[C@H](O)[C@@]3(O)[C@@H]1O)[C@H](C)C[C@@H]1[C@H]2C1(C)C | >75%
10 | CCCCC/C=C\C=C\C(=O)O[C@H]1C(C)=C[C@]23C(=O)[C@@H](C=C(CO)[C@@H](O)[C@]12O)[C@H]1[C@@H](C[C@H]3C)C1(C)C | >75%
11 | CCCCC/C=C/C=C/C(=O)O[C@H]1C(C)=C[C@]23C(=O)[C@@H](C=C(COC(C)=O)[C@@H](O)[C@]12O)[C@H]1[C@@H](C[C@H]3C)C1(C)C | >75%
